Reference: the M2OR odorant receptor database

What was measured:
Settings in all cases: stereoisomer not certain
[1] = target: T1, OR10H3 (Homo sapiens) (UniProt O60404)
T1 sequence (whole entry): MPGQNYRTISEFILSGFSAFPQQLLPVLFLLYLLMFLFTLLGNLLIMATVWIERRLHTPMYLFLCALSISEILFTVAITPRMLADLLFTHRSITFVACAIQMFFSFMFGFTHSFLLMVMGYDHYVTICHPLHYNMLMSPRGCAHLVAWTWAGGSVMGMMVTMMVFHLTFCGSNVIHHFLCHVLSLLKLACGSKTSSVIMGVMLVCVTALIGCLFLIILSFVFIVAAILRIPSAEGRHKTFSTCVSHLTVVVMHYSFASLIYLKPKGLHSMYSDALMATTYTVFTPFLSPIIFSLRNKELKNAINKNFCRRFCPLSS
Procedure, shortened: (§1)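 Each receptor–molecule pair is labelled responsive or non-responsive (inactive) according to whether the original authors judged the measured signal statistically different from baseline. The data were taken from the main text and supplementary material of published papers and checked for typos and inconsistencies. Assay methods differed by source, with transient luciferase assays in mammalian cell lines being common.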

[2] = target: T2, OR10H4 (Homo sapiens) (UniProt Q8NGA5)
T2 sequence (whole entry): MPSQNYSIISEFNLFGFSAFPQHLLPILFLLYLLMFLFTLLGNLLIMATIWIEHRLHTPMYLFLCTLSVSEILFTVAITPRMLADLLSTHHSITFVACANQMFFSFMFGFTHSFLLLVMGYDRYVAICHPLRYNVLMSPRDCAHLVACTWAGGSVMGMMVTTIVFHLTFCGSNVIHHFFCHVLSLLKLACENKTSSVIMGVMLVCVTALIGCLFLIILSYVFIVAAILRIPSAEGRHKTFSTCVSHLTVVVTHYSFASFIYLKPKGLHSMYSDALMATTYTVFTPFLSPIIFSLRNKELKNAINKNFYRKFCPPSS
Procedure, shortened: as §1

[3] = target: T3, OR10H5 (Homo sapiens) (UniProt Q8NGA6)
T3 sequence (whole entry): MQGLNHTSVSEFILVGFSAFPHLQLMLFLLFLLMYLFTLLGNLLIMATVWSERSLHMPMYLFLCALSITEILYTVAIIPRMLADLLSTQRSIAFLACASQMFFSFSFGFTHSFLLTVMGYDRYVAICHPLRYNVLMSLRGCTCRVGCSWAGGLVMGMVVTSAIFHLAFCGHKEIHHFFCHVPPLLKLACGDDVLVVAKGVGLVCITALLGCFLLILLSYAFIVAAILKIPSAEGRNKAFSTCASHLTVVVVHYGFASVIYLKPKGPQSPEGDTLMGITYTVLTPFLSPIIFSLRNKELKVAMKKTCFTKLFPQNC
Procedure, shortened: as §1

[4] = target: T4, OR10J1 (Homo sapiens) (UniProt P30954)
T4 sequence (whole entry): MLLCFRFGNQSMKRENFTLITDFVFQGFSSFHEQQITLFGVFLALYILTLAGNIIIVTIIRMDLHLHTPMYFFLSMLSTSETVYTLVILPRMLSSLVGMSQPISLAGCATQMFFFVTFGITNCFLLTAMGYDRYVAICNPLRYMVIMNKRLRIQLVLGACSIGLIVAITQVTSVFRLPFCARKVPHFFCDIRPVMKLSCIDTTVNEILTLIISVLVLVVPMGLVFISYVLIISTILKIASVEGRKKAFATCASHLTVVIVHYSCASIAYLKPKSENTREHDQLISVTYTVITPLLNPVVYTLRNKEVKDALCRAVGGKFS
Procedure, shortened: as §1

[5] = target: T5, OR10J3 (Homo sapiens) (UniProt Q5JRS4)
T5 sequence (whole entry): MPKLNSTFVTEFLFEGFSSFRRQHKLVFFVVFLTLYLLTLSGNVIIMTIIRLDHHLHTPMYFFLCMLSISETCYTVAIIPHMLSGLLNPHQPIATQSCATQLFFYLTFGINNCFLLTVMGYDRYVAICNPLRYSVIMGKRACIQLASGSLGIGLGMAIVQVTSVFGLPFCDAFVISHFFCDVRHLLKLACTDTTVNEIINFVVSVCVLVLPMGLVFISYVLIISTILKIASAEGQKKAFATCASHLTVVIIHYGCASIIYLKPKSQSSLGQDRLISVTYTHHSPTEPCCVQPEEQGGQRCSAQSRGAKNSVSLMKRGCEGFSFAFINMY
Procedure, shortened: as §1

[6] = target: T6, OR10J5 (Homo sapiens) (UniProt Q8NHC4)
T6 sequence (whole entry): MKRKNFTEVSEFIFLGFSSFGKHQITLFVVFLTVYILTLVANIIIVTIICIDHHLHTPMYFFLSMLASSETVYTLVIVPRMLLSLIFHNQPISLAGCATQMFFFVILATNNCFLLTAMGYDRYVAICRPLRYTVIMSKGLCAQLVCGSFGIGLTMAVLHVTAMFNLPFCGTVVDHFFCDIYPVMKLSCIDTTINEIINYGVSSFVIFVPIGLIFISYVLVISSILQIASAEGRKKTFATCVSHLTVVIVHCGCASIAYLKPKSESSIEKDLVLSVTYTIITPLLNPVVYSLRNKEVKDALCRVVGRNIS
Procedure, shortened: as §1

[7] = target: T7, OR10K1 (Homo sapiens) (UniProt Q8NGX5)
T7 sequence (whole entry): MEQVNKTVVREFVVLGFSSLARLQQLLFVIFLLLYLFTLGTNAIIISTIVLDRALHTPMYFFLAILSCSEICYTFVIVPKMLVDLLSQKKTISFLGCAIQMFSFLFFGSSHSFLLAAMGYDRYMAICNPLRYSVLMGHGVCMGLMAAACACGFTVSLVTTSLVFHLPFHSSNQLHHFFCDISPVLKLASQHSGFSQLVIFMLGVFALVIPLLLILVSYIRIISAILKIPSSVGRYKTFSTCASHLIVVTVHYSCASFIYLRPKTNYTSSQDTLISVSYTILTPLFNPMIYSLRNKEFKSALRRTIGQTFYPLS
Procedure, shortened: as §1

[8] = target: T8, OR10K2 (Homo sapiens) (UniProt Q6IF99)
T8 sequence (whole entry): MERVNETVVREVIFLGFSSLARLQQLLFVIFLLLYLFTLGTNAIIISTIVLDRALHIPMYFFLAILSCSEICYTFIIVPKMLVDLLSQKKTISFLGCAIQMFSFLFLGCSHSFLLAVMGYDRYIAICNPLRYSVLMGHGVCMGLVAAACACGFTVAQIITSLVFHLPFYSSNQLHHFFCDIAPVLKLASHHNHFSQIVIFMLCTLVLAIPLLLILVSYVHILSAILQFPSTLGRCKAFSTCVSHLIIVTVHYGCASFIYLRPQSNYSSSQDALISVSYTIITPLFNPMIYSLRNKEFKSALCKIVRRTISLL
Procedure, shortened: as §1

[9] = target: T9, OR10P1 (Homo sapiens) (UniProt Q8NGE3)
T9 sequence (whole entry): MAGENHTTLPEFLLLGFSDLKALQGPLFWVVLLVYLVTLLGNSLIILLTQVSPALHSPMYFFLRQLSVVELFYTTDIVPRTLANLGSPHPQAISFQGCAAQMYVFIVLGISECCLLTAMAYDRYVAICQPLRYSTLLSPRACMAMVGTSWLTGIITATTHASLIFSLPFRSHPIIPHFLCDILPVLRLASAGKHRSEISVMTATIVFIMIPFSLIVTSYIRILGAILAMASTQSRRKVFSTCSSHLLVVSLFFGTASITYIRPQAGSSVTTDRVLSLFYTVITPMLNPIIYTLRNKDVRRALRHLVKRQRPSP
Procedure, shortened: as §1

[10] = target: T10, OR10Q1 (Homo sapiens) (UniProt Q8NGQ4)
T10 sequence (whole entry): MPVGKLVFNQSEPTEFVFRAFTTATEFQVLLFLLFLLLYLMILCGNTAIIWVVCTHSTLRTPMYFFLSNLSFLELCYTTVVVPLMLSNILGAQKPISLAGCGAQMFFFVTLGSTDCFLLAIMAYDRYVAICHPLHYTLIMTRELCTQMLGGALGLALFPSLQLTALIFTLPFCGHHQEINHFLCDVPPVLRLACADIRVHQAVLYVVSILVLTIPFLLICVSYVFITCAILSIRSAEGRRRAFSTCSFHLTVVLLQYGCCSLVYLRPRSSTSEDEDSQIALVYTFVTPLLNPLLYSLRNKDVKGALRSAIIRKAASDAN
Procedure, shortened: as §1

Measured: odorant receptor agonist call

CCCCCC(=O)C(C)C(C)=O (stereo not given)
inactive: all assays above
